Converted amounts (≈) assume the structure as drawn.
Experiments:
[1] = Partition coefficient, log P of the compound in water/n-octanol at pH 7.4 at 25 degC by HPLC method; type: physicochemical
In short: (§1)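 Miniaturised shake-flask method: water/n-octanol for log P and PBS pH 7.4/n-octanol for log D, at 25 °C. Tubes were shaken overnight at 500 rpm and centrifuged at 16000 RCF for 20 min to separate the phases. Compound in each phase was quantified by reversed-phase C18 HPLC with the column at 37 °C. Run in triplicate.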

[2] = Distribution coefficient, log D of the compound in PBS/n-octanol at pH 7.4 at 25 degC by HPLC method; type: physicochemical; in short: as §1
[3] = Stability in pH 4.0 phosphate buffer assessed as compound remaining level at […] incubated for 24 hrs at 37 degC by HPLC method; type: physicochemical; conditions: for remaining at 24 h: pH 4.0 phosphate buffer, pH 4, read-out: Stability
[4] = Stability in pH 1.2 SGF assessed as compound remaining level at 120 mg/mL incubated for 24 hrs at 37 degC by HPLC method
In short: (§2)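 SGF (pH 1.2) and SIF (pH 6.8) were prepared per USP 2000. Compound was incubated at 37 °C and sampled at 0 and 24 h. Samples were quenched with ice-cold acetonitrile and centrifuged. Prodrug and bergenin were measured by compound-specific isocratic RP-C8 HPLC-UV. Each analysis in triplicate.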

[5] = Stability in pH 6.8 SIF assessed as compound remaining level at 120 mg/mL incubated for 24 hrs at 37 degC by HPLC method; in short: as §2
[6] = Solubility in water; type: physicochemical
[7] = Partition coefficient, log P of the compound; type: physicochemical; conditions: octanol/water; in short: as §1
[8] = Partition coefficient, log P of the compound in water/n-octanol at 25 degC by HPLC method; conditions: pH 7.4
[9] = target: Interleukin-6 (Homo sapiens, UniProt P05231); test: Inhibition of IL6 (unknown origin)
Chain of Interleukin-6 (P05231 whole entry): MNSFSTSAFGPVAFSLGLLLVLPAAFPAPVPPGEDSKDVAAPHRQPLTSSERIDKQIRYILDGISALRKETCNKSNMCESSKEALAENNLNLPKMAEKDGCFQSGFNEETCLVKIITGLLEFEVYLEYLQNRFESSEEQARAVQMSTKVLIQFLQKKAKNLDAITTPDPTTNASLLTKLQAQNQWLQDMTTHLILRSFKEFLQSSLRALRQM

[10] = target: Tumor necrosis factor (Homo sapiens, UniProt P01375); test: Inhibition of TNFalpha (unknown origin)
Chain of Tumor necrosis factor (P01375 whole entry): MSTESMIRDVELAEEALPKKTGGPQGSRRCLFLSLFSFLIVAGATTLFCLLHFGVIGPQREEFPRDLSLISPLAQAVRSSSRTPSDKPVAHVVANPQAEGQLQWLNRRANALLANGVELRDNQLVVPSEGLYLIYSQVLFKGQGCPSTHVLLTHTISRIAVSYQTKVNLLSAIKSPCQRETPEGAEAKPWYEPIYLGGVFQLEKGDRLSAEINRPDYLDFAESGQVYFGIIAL

[11] = Solubility in pH 1.0 buffer; type: physicochemical
[12] = Solubility in pH 3.0 buffer; type: physicochemical
[13] = Solubility in pH 5.0 buffer; type: physicochemical

Compound	logP [1]	logD [2]	remaining at 24 h [3] [%]	Stability [4] [%]	Stability [5] [%]	further results
COc1c(O)cc2c(c1O)[C@@H]1O[C@H](COC(=O)c3ccc([N+](=O)[O-])cc3)[C@@H](O)[C@H](O)[C@H]1OC2=O	1.563	1.53				
COc1c(OC(=O)c2ccc([N+](=O)[O-])cc2)cc2c(c1O)[C@@H]1O[C@H](COC(=O)c3ccc([N+](=O)[O-])cc3)[C@@H](O)[C@H](O)[C@H]1OC2=O	2.508	2.65	45	91.6	59.5	
CCCCCCCC(=O)OC[C@H]1O[C@H]2c3c(cc(OC(=O)CCCCCCC)c(OC)c3OC(=O)CCCCCCC)C(=O)O[C@@H]2[C@@H](OC(=O)CCCCCCC)[C@@H]1OC(=O)CCCCCCC	6.011	6.11				
COc1c(OC(=O)c2ccccc2)cc2c(c1OC(=O)c1ccccc1)[C@@H]1O[C@H](COC(=O)c3ccccc3)[C@@H](O)[C@H](O)[C@H]1OC2=O	2.553	1.77				
CCCCCC(=O)OC[C@H]1O[C@H]2c3c(cc(OC(=O)CCCCC)c(OC)c3OC(=O)CCCCC)C(=O)O[C@@H]2[C@@H](OC(=O)CCCCC)[C@@H]1OC(=O)CCCCC	5.967	6.06				
Nc1ncn([C@@H]2O[C@H](CO)[C@@H](O)[C@H]2O)c(=O)n1 [AZACITIDINE]						solubility [6]: 89000 µg/mL (≈ 364 mM); logP [7]: -3.1
COc1c(OC(C)=O)cc2c(c1OC(C)=O)[C@@H]1O[C@H](COC(C)=O)[C@@H](OC(C)=O)[C@H](OC(C)=O)[C@H]1OC2=O [BERGENIN PENTAACETATE]	1.155	0.516	119	99.1	100	
COc1c(OCc2ccccc2)cc2c(c1OCc1ccccc1)[C@@H]1O[C@H](CO)[C@@H](O)[C@H](O)[C@H]1OC2=O		1.98	52.4	68.8	90.5	logP [8]: 1.965
COc1c(OC(=O)c2c(F)cccc2F)cc2c(c1O)[C@@H]1O[C@H](COC(=O)c3c(F)cccc3F)[C@@H](O)[C@H](O)[C@H]1OC2=O	1.801	1.86				
COc1c(OC(C)=O)cc2c(c1OC(C)=O)[C@@H]1O[C@H](COC(C)=O)[C@@H](OC(C)=O)[C@H](O)[C@H]1OC2=O	1.181	0.429		92.3	41.8	Stability ([3]; buffer, pH 4, 24 h): 122.03%
COc1c(OC(=O)CC(C)C)cc2c(c1OC(=O)CC(C)C)[C@@H]1O[C@H](COC(=O)CC(C)C)[C@@H](OC(=O)CC(C)C)[C@H](OC(=O)CC(C)C)[C@H]1OC2=O	6.358	6.45				
CCCCOc1cc2c(c(OCCCC)c1OC)[C@@H]1O[C@H](CO)[C@@H](O)[C@H](O)[C@H]1OC2=O		2.83				logP [8]: 2.495
COc1c(OC(=O)c2c(Cl)cc(Cl)cc2Cl)cc2c(c1O)[C@@H]1O[C@H](COC(=O)c3c(Cl)cc(Cl)cc3Cl)[C@@H](O)[C@H](O)[C@H]1OC2=O	3.693	3.89	76	86.5	87.5	
COc1c(OC(=O)c2ccc(C(C)(C)C)cc2)cc2c(c1OC(=O)c1ccc(C(C)(C)C)cc1)[C@@H]1O[C@H](COC(=O)c3ccc(C(C)(C)C)cc3)[C@@H](O)[C@H](O)[C@H]1OC2=O	0.599	0.552	95	106	93.5	
COc1c(OC(=O)c2ccc(C(C)(C)C)cc2)cc2c(c1OC(=O)c1ccc(C(C)(C)C)cc1)[C@@H]1O[C@H](COC(=O)c3ccc(C(C)(C)C)cc3)[C@@H](OC(=O)c3ccc(C(C)(C)C)cc3)[C@H](OC(=O)c3ccc(C(C)(C)C)cc3)[C@H]1OC2=O	0.771	0.162	104	109	86.1	
COc1c(OC(=O)c2ccccc2C)cc2c(c1OC(=O)c1ccccc1C)[C@@H]1O[C@H](COC(=O)c3ccccc3C)[C@@H](OC(=O)c3ccccc3C)[C@H](O)[C@H]1OC2=O	1.751	1.61				
COc1c(O)cc2c(c1O)[C@@H]1O[C@H](CO)[C@@H](O)[C@H](O)[C@H]1OC2=O [BERGENIN]	-0.555	-0.947	102	111	101	solubility [6]: > 1000 µg/mL; logP [7]: -1.06; IC50 [9]: 0.208 µM; IC50 [10]: 12.5 µM; solubility [11]: 1290 µg/mL (≈ 3.93 mM); solubility [12]: 1080 µg/mL (≈ 3.29 mM); solubility [13]: 1220 µg/mL (≈ 3.72 mM)
COc1c(OC(C)=O)cc2c(c1O)[C@@H]1O[C@H](COC(C)=O)[C@@H](O)[C@H](O)[C@H]1OC2=O	-0.494	-1.06				
CCCOc1cc2c(c(OCCC)c1OC)[C@@H]1O[C@H](CO)[C@@H](O)[C@H](O)[C@H]1OC2=O	1.655	1.51				

— ChEMBL document CHEMBL4043202, “Synthesis, pH dependent, plasma and enzymatic stability of bergenin prodrugs for potential use against rheumatoid arthritis” (Bioorg Med Chem, 2017)
